WT yeast gro inh: growth inhibition of WT yeast, mitochondrial fusion screen | mitochondrial fusion phenotypic screen, WT strain | inhibition, % at 10 µM | hit rate 2.1% among 190,000; in the data active means inhibition above about 58%; tested in S. cerevisiae
Tb MetRS inh: blocks T. brucei methionyl-tRNA synthetase activity; purified T. brucei MetRS, ATP depletion, Kinase-Glo luminescence; inhibition, % at 11.9 µM; hit rate 0.4% among 360,000; AID 624268;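 active means inhibition above a per-plate cutoff of the control wells' mean inhibition plus 3 SD, cut at about 5.5% in these data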;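 further: 0% = DMSO wells median and 100% = median of wells with control inhibitor compound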
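Dosing: 11.9 µM compound single dose, 0.9% DMSO; Assay system: purified T. brucei MetRS enzyme; Measured by: Kinase-Glo luciferase luminescence reporting remaining unconsumed ATP; Schedule: 15 min plus 2 h at 25 °C.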
GRIN3A LBD mod: NR3A (human) ligand-binding domain modulation | Tm shift relative to glycine control, % at 25 µM | AID 1259313 | hit rate 2.5% among 340,000 | NR3A LBD differential scanning fluorimetry, Tm shift; 0% = protein alone, 100% = glycine-bound protein;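 active means melting temperature shift of at least 10% of the positive control shift, at one fixed dose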
CHOP inhibitor: inhibitors of CHOP induction in ER stress response; inhibition, % at 10 µM; CHO-K1 CHOP-promoter luciferase, tunicamycin-induced, 15-18 h; hit rate 3.8% among 220,000;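 active means compounds that reduced the stress-induced luciferase reporter signal by more than about 70% of percent inhibition, limit read from the data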;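 further: 0% = tunicamycin plus vehicle and 100% = wells without tunicamycin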
MPTP block: blocks calcium-induced mitochondrial swelling. inhibition, % at 10 µM. isolated mouse mitochondria, Ca2+ swelling absorbance, 30 min. hit rate 1.4% among 360,000;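 active means inhibition of 50% or more, scaled per plate between neutral and stimulator controls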;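 further: 0% = DMSO wells given calcium and 100% = 1 mM EGTA wells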
EBV gp42 block: blocks Epstein-Barr virus glycoprotein 42 binding; Q1HVG2; hit rate 0.42% among 220,000; inhibition, % (tested at 21.74 µM); Fluorescence polarization binding assay, mP read-out; in the data active means inhibition above about 50%
Target sequence (Q1HVG2 whole entry, looked up): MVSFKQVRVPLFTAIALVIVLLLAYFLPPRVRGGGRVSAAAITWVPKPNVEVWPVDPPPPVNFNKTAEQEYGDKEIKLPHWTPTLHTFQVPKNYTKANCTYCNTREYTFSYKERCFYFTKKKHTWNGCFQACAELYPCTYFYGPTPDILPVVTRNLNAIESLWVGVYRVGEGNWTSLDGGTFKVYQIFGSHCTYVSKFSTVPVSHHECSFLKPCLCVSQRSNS
MPTP counter: mitochondrial membrane potential, counter-screen; AID 624504; shares compounds with MPTP block; inhibition, % at 10 µM; isolated mitochondria, Rhodamine 123 fluorescence; hit rate 78% among 5,000; in the data active means inhibition above about 22%;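 further: 0% = DMSO vehicle and 100% = positive control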
MPTP abs DR: MPTP inhibition, dose response swelling confirmation; shares compounds with MPTP block; isolated mitochondria swelling, absorbance; hit rate 58% among 780; IC50, µM; in the data active means IC50 below about 20 µM
MPTP counter DR: counter-screen for mitochondrial permeability transition pore inhibitors, dose response. shares compounds with MPTP block. AID 651564. isolated mitochondria counterscreen, fluorescence read-out. IC50, µM. hit rate 49% among 780; in the data active means IC50 below about 80 µM
Active calls of the source: *; i = inactive; . = not tested or not shown. Compounds with a hit are over-represented: about 6.4% of the library has one in this group of screens.

SMILES	WT yeast gro inh	Tb MetRS inh	GRIN3A LBD mod	CHOP inhibitor	MPTP block	EBV gp42 block	MPTP counter	others
CC(=O)N1N=C2/C(=C/c3ccccc3)CCCC2C1c1ccccc1 (stereo not drawn)	43.6	0.1	-2.1	56.4	1.7	-20.1	.
Cn1c(=O)c2c(nc(NCCOc3ccc(C(C)(C)C)cc3)n2C)n(C)c1=O	6.1	-0.6	-1.3	59.6	101.1*	4.8	6.3	MPTP abs DR=2.3*;MPTP counter DR=36.4*
CCCC[C@H](CN[C@@H](CNC)[C@H](C)CC)NCCC12CCC(CC1)C2	.	-0.2	4.7	.	99.5*	.	-17.1	MPTP abs DR=6.12*;MPTP counter DR=>80
O=C(NC1CCCCC1)C(=S)NCc1ccccc1	22.5	0.0	-0.9	21.2	0.9	-13.1	.
Clc1ccc(C2=Nc3cc(Cl)ccc3OC2)cc1	1.1	0.2	0.2	-35.0	1.5	1.4	.
Cc1cc(C)n(-c2nc3ccccc3nc2Nc2ccc3c(c2)OCO3)n1	10.4	0.2	1.4	-11.3	1.7	-5.2	.
CC(C)CCCCCCNC(=S)Nc1ccc(S(=O)(=O)N2CCOCC2)cc1	-2.5	-0.6	26.5*	76.5*	84.0*	-6.2	83.2*
NC(=O)c1ccc(NC(=O)CN2CCN(C(=O)c3ccco3)CC2)cc1	.	-0.4	-0.8	.	-0.9	.	.
COc1ccc2[nH]c(C)c(C(=O)CN3CCN(C(=O)c4ccco4)CC3)c2c1	-8.4	0.3	-3.1	-16.7	-0.3	-16.2	.
CCN(Cc1ccccc1)C(=O)c1cccc(S(=O)(=O)N2CCN(c3ccc(F)cc3)CC2)c1	.	-0.4	1.1	.	3.4	.	.
O=C(Nc1ccccc1)c1cc([N+](=O)[O-])ccc1NC1CCCCC1	19.1	0.1	-7.4	36.8	51.1*	-9.5	-0.8	MPTP counter DR=>80
CCOC(=O)[C@@H]1[C@H]2COc3ccc(Br)cc3[C@@H]2N2C(=O)N(c3ccc(OC)cc3)C(=O)[C@]12C	.	-0.3	4.5	.	-0.2	.	.
COc1ccc2nc(NC(=O)c3ccccc3C(=O)O)sc2c1	.	-0.3	-1.1	.	1.3	.	.
Cc1csc2ncnc(NCCc3ccccn3)c12	-8.1	-0.8	-0.8	55.1	86.9*	-6.0	69.5*
O=C(CN1C2=NCCN2c2ccccc21)C12CC3CC(CC(C3)C1)C2	7.7	0.1	-1.1	3.4	70.3*	-13.2	-4.9	MPTP abs DR=i;MPTP counter DR=>80
Cc1cccc(N2CCN(C(=O)CSCc3c(C)noc3C)CC2)c1C	0.8	0.1	-1.3	50.9	89.6*	-6.2	74.7*
Cc1nn(CC(=O)Nc2sc3c(c2C#N)CCC(C(C)(C)C)C3)c(C)c1[N+](=O)[O-] (stereo not drawn)	57.9	-0.2	14.3*	88.7*	81.0*	-0.9	32.3*
Cc1ccc(C)c(NC(=O)c2cnn(-c3ccccc3)c2C)c1	.	-0.8	0.2	.	-1.7	.	.
O=S(=O)(c1cccc(NC(=S)N2CCN(c3cccc(Cl)c3)CC2)c1)C(F)F	46.6	-0.1	26.4*	70.0*	76.6*	5.1	86.2*
CC(=O)c1c(C)[nH]c(C(=O)Nc2nc(-c3ccc(-c4ccccc4)cc3)cs2)c1C	12.0	-0.5	11.0*	33.6	93.8*	-13.6	69.1*
Cc1nn(Cc2cccc3ccccc23)c(C)c1NC(=O)c1cccnc1	-2.2	-1.6	-0.3	12.7	-0.8	3.9	.
S=C(NCCSCc1ccc(Cl)cc1Cl)Nc1ccccc1	79.8*	69.7*	17.0*	81.0*	96.9*	-5.3	105.0*
Cc1nc2n(n1)C(O)c1cc([N+](=O)[O-])ccc1S2 (stereo not drawn)	2.0	.	.	-17.5	.	-26.9	.
CC1CCCN(c2nc3ccccc3nc2C(C#N)S(=O)(=O)c2ccccc2)C1 (stereo not drawn)	35.8	1.2	-10.1	5.3	82.3*	146.9*	82.8*
COc1ccc2[nH]c3c(N4CC(C)OC(C)C4)ncnc3c2c1 (stereo not drawn)	46.7	.	-2.0	-2.7	.	-12.9	.
Cc1ccc(-c2cc(C(=O)Nc3ccc(S(=O)(=O)Nc4onc(C)c4C)cc3)[nH]n2)c(O)c1	.	0.6	-4.2	-12.8	3.2	-1.9	.
CC(C)c1ccc(NC(=O)N(CCc2nc3ccccc3[nH]2)C2CCCC2)cc1	1.1	0.1	-5.6	16.3	57.5*	-5.2	80.9*
FC(F)(F)c1cc(-c2ccccc2)nc(N2CCCCC2)n1	-7.2	-1.3	-1.7	20.5	67.3*	-19.2	-2.3	MPTP abs DR=i;MPTP counter DR=>80
CN(C)CC/C=C1\c2ccccc2Sc2ccc(Cl)cc21	86.8*	-1.0	0.3	26.0	96.6*	-4.0	-6.1
